A selection: hits, their analogues and other compounds. The true share with any hit is near 2.1%.
hK5 inh = blocks human kallikrein 5 protease activity; Q9Y337; recombinant hK5, fluorogenic AMC substrate cleavage; inhibition, % at 5 µM; 210,000 compounds, 0.59% hits; AID 873;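 active = inhibition of 40% or more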;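 also: 0% = enzyme controls without compound and 100% = no-enzyme blanks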
FXIa inh 1536 = factor XIa (human) inhibition. 220,000 compounds, 0.14% hits. purified FXIa, Boc-Glu-Ala-Arg-AMC fluorogenic substrate. AID 798. inhibition, % at 5 µM;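 active = inhibition of at least 40%; inactive = inhibition below 40%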;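 also: fluorescence of freed AMC excited at 355 nm; 0% = enzyme without compound and 100% = no enzyme blank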
EP2 antag = EP2 receptor (human) inhibition; C6 glioma cells expressing human EP2, cAMP TR-FRET; cells stimulated with saturating PGE2; inhibition, % at 25 µM; 260,000 compounds, 0.52% hits; AID 1422;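 active = percent inhibition above 40 after rounding to a whole number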;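 also: rat C6 glioma host cells with rolipram phosphodiesterase inhibitor present; the protocol text gives 20 µM as final concentration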
FXIIa inh 1536 = inhibitors of human coagulation factor XIIa; P00748; purified FXIIa, Boc-QGR-AMC fluorogenic substrate, 2 h; inhibition, % at 5 µM; 220,000 compounds, 0.3% hits; AID 800; in the data active = inhibition above about 40%;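 also: 0% = enzyme with no compound and 100% = blank without enzyme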
Target sequence (P00748 20-372 limits assumed): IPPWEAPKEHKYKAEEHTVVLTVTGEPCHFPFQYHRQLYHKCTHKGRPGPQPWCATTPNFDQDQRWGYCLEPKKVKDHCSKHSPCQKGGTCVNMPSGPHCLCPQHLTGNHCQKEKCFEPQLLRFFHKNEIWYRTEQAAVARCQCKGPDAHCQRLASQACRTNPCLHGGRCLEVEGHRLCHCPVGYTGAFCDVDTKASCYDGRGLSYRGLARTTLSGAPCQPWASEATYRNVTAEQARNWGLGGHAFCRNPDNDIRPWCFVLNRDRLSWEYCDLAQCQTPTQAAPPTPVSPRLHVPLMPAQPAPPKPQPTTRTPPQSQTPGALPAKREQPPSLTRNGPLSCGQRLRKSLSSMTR
Target sequence (P00748 373-615 limits assumed): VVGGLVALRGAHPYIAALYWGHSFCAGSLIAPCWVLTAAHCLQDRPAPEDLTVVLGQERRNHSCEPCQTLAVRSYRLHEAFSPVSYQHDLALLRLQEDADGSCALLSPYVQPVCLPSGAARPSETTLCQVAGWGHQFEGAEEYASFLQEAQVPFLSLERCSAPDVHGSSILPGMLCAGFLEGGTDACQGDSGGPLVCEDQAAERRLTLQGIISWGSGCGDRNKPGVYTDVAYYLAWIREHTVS
EP2 mod = EP2 receptor (human) modulation; P43116; EP2-expressing cells, cAMP HTRF FRET, PGE2 co-stimulation; induction, % at 25 µM; 260,000 compounds, 0.83% hits; AID 940;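 active = compounds whose cAMP rise, as percent of the full-agonist control response, exceeds 60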;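 also: rat C6 glioma line stably carrying human EP2 under a CMV promoter; the protocol text gives 20 µM as final concentration; 100% = response of wells given 1 µM PGE2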
Thrombin inh = inhibitors of human thrombin | alpha-thrombin, Boc-VPR-AMC fluorogenic substrate cleavage | 220,000 compounds, 0.26% hits | inhibition, % at 5 µM | AID 1046;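 active = inhibition at or above 40%; inactive = inhibition below 40%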;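 also: 0% = enzyme with no compound and 100% = wells without enzyme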
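Test system: human alpha-thrombin; medium: pH 7.5 Tris-saline with Tween 20; times: reaction at room temperature; signal: AMC fluorescence at 355 nm excitation and 460 nm emission; also added: Boc-VPR-AMC substrate, 15 µM final; dosing: one concentration per compound, 5 µM, with 0.2% DMSO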
Active calls of the source: *; . = not tested or not shown; ! = a repeat was not active.

SMILES	hK5 inh	FXIa inh 1536	EP2 antag	FXIIa inh 1536	EP2 mod	Thrombin inh
O=C(NCC(c1cccnc1)N1CCN(c2ccc(F)cc2)CC1)OCc1ccccc1 (stereo not given)	46*	10	0	14	-14	21
O=C(O)CP(=O)(c1ccccc1)c1ccccc1	42*	2	12	18	25	10
CC1CCc2c(sc3nc(SCC(=O)N4CCOCC4)[nH]c(=O)c23)C1 (stereo not given)	.	.	13	.	7	.
COc1cccc(Nc2nc3ccccc3n3cnnc23)c1	64*	2	13	17	10	2
CCc1cc2ccc(OC)cc2nc1SCC(=O)Nc1c(C)cccc1C	.	.	21	.	64*	.
Cc1cc2cc(C(c3nnnn3C3CCCC3)N3CCc4ccccc43)c(=O)[nH]c2cc1C (stereo not given)	.	.	11	.	5	.
CCOc1ccc(C(O)CN2CCC(O)(c3ccccc3F)CC2)cc1 (stereo not given)	.	.	5	.	-56	.
C(=N\Nc1nc(-c2ccccn2)nc2ccccc12)/c1ccccc1	-24	0	11	7	69*	3
N#CSC1CS(=O)(=O)C=C1Cl (stereo not given)	.	.	133*	.	-111	.
Cc1c(C(=O)NCc2nc(-c3ccccc3)no2)oc2c(C)cccc12	.	.	6	.	-3	.
c1ccc(OCCOCCN2CCN(C(c3ccccc3)c3ccccc3)CC2)cc1	-9	5	7	12	61*	-1
c1ccc(N(c2ccccc2)c2nc(-n3ccnc3)nc(-n3ccnc3)n2)cc1	-25	-6	67*	13	-46	-2
COc1cccc(N2CCN(CC(=O)Nc3ccccc3Br)CC2)c1	.	.	15	.	-88	.
O=C(CSc1nc2ccccc2o1)c1cc2ccccc2oc1=O	30	6	18	13	-1	81*
COc1ccc2cc(CN(Cc3cccs3)C(c3nnnn3C3CCCC3)C(C)C)c(=O)[nH]c2c1 (stereo not given)	.	.	8	.	69*	.
O=C1C=CC(=O)c2c(O)c(Cl)c(Cl)c(O)c21	.	.	129*	.	-20	.
COc1ccc(C2(C(=O)NCc3ccccc3Cl)CCOCC2)cc1OC	3	0	13	12	10	-3
Cc1cc(OCc2nnc(SCC(=O)O)n2C)ccc1Cl	.	.	7	.	-7	.
COc1ccc(N2C(=O)C(Cl)=C(N3CCCC3)C2=O)cc1	-23	7	8	13	-5	2
CC1CCN(c2nnc(-c3ccccc3)c3ccccc23)CC1	4	-2	13	8	65*	-1
Clc1ccc(Cn2ncc3c(N4CCCC4)ncnc32)cc1	44*	1	11	8	-39	9
CC(=O)c1ccc(N(C(=O)Cc2cccs2)C(C(=O)NC2CCCCC2)c2cccs2)cc1 (stereo not given)	.	.	67*	.	47	.
CCN(C1CCCCC1)S(=O)(=O)c1cccc(S(=O)(=O)N2CCOCC2)c1	.	.	10	.	-43	.
CCC(C)C(=O)Nc1nnc(C2CCCCC2)s1 (stereo not given)	.	.	7	.	-68	.
CCCc1cc(C(=O)OC)c(NC(=O)CCCC(=O)O)s1	5	0	2	9	1	.
SMILES	hK5 inh	FXIa inh 1536	EP2 antag	FXIIa inh 1536	EP2 mod	Thrombin inh
Clc1ccccc1CN1CCN(CCCc2ccccc2)CC1	-2	3	5	98*	-30	-7
O=C(O)CN1C(=O)/C(=C/c2ccc(N3CCCCC3)o2)SC1=S	45*	23	13	72*	23	8
C=CCn1cc(CN2CCc3c(nc(C)[nH]c3=O)C2)c2ccccc21	.	.	3	.	-48	.
Fc1ccc(-c2csc3ncnc(Nc4ccc(N5CCOCC5)cc4)c23)cc1	42*	-4	10	-13	3	-2
CCn1c(=O)/c(=C2/Sc3ccc(OC)cc3N2C)s/c1=C1/SC(=S)N(C)C1=O	.	.	11	.	-10	.
COc1ccc(-c2nnn(CC(=O)NCCc3c[nH]c4ccccc34)n2)cc1	.	.	14	.	-124	.
CCS(=O)(=O)N1CCN(S(=O)(=O)c2ccc(S(=O)(=O)NC3CCCC3)cc2)CC1	.	.	8	.	-14	.
COc1ccc(C2C(C(=O)Nc3ccccc3)=C(C)N=C3SCC(=O)N32)cc1 (stereo not given)	-29	10	16	18	17	4
CCOc1cc(C2C3=C(CCCC3=O)NC3=C2C(=O)CCC3)cc(Cl)c1OC(C)C	.	.	12	.	-7	.
CCN1C(=O)/C(=C/N(C(C)=O)c2ccccc2)N(c2ccccc2)C1=S	50*	9	23	22	-7	76*
COC(=O)c1cc2ccsc2n1Cc1nc(-c2cccc(Cl)c2)oc1C	33	-11	11	1	61*	-6
COc1cccc2cc(-c3nnc(SCC(=O)Nc4ccc(F)cc4)n3C)oc12	.	.	9	.	-32	.
CCOP(=O)(OCC)C(Nc1cccc(C(F)(F)F)c1)c1ccc(C)cc1 (stereo not given)	-3	9	-2	9	36	-1
O=C(Nc1ccc(N2CCCC2)cc1)c1ccccc1F	-7	6	23	11	15	0
O=C1C2[C@@H](c3ccccc3)N[C@@H](c3ccccc3)C1[C@@H](c1ccccc1)N[C@H]2c1ccccc1	.	.	47*	.	-9	.
CCOc1cc(/C=N/NC(N)=S)cc(Br)c1OCc1ccccc1C	-5	6	8	15	63*	4
COc1cc(/C=C/C(=O)CC(=O)/C=C/c2ccc(O)c(OC)c2)ccc1O	2	-3	74*	5	-65	.
COC(=O)c1ccc(CSc2nc3c(cnn3-c3ccc(C)c(C)c3)c(=O)[nH]2)o1	15	13	10	24	65*	-1
Cn1c(=S)[nH]c2c(c1=O)C(C)(C)Cc1ccccc1-2	1	-3	22	4	52	-12
CC(C)(C)C(=O)Nc1ccc(C(=O)N/N=C/c2ccccc2OC(=O)c2ccccc2)cc1	11	60*	15	-1	-43	-3
CCC(C)NCCOc1cc(C)cc(C)c1C (stereo not given)	31	35	17	.	8	56*
CC(C)c1ccc(O)c(O)c(=O)c1 (tested in a mixture with another compound)	.	.	41*	.	48	.
N/C(=N\c1nc2ccccc2o1)NC(=O)c1ccccc1NC(=O)c1ccccc1	31	2	30	7	-14	52*
CCc1nc2sc3c(c2c2nnc(SCC(=O)Nc4nnc(C)s4)n12)CCC(C)C3 (stereo not given)	.	.	7	.	-6	.
CC1=CC(C)(C)n2c(O)c(N=N)c3c(C)ccc1c32	4	3	11	11	82*	1
CS(=O)(=O)N1CCC[C@@H](Cn2nc(-c3cccs3)ccc2=O)C1	.	.	.	.	-37	.
C=C(C)CN1CCN(Cc2ccc(OC)c(Cc3c(C)noc3C)c2)CC1	.	.	5	.	5	.

Source: PubChem
